Experimental data from ChEMBL document CHEMBL1944507, “Structure-activity relationships for amide-, carbamate-, and urea-linked analogues of the tuberculosis drug (6S)-2-nitro-6-{[4-(trifluoromethoxy)benzyl]oxy}-6,7-dihydro-5H-imidazo[2,1-b][1,3]oxazine (PA-824)” (J Med Chem, 2012).
Converted amounts (≈) assume the structure as drawn.

Key:
Type in all cases: functional
[1] = test system: Mycobacterium tuberculosis; assay: Antimicrobial activity against Mycobacterium tuberculosis H37Rv ATCC 27294 harboring pFCA-lux AB gene measured under aerobic condition after 8 days by luminescence analysis; settings: H37Rv ATCC 27294, 192 h
Outline: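 MABA: replicating M. tb H37Rv exposed to compound aerobically for 8 days. […] Mean of at least two independent determinations ± SD.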

[2] = test system: Mycobacterium tuberculosis; assay: Antimicrobial activity against Mycobacterium tuberculosis H37Rv ATCC 27294 harboring pFCA-lux AB gene measured under anaerobic condition after 11 days by luminescence analysis; settings: H37Rv ATCC 27294, 264 h
Outline: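 LORA: luminescence-based low-oxygen-recovery assay on nonreplicating M. tb, 11-day anaerobic exposure. MIC is the mean of at least two independent determinations ± SD.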

[3] = test system: Mycobacterium tuberculosis; assay: Ratio of MIC for PA-824 to compound MIC for Mycobacterium tuberculosis H37Rv ATCC 27294 harboring pFCA-lux AB gene measured under aerobic condition after 8 days by luminescence analysis

## O=C(N[C@@H]1COc2nc([N+](=O)[O-])cn2C1)c1ccccc1OC(F)(F)F
[1]
  MIC: 27 µM (≈ 10.1 µg/mL)
[2]
  MIC: > 64 µM

## O=C(N[C@@H]1COc2nc([N+](=O)[O-])cn2C1)c1cccc(OC(F)(F)F)c1
[1]
  MIC: 4.9 µM (≈ 1.82 µg/mL)
[2]
  MIC: > 64 µM

## CN(C(=O)c1ccccc1OC(F)(F)F)[C@@H]1COc2nc([N+](=O)[O-])cn2C1
[1]
  MIC: 45 µM (≈ 17.4 µg/mL)
[2]
  MIC: > 64 µM

## O=C(Nc1ccc(-c2ccc(C(F)(F)F)nc2)cc1)N[C@@H]1COc2nc([N+](=O)[O-])cn2C1
[1]
  MIC: 0.17 µM (≈ 0.0762 µg/mL)
[2]
  MIC: 17 µM (≈ 7.62 µg/mL)

## O=C(Nc1ccc(-c2ccc(F)nc2)cc1)N[C@@H]1COc2nc([N+](=O)[O-])cn2C1
[1]
  MIC: 0.24 µM (≈ 0.0956 µg/mL)
[2]
  MIC: 11 µM (≈ 4.38 µg/mL)

## O=C(Nc1ccc(-c2ccnc(C(F)(F)F)c2)cc1)N[C@@H]1COc2nc([N+](=O)[O-])cn2C1
[1]
  MIC: 0.36 µM (≈ 0.161 µg/mL)
[2]
  MIC: 13 µM (≈ 5.83 µg/mL)

## O=C(NCc1ccc(-c2ccc(C(F)(F)F)cc2)cc1)N[C@@H]1COc2nc([N+](=O)[O-])cn2C1
[1]
  MIC: 0.32 µM (≈ 0.148 µg/mL)
[2]
  MIC: > 32 µM

## O=C(NCc1ccc(-c2ccc(F)cc2)cc1)N[C@@H]1COc2nc([N+](=O)[O-])cn2C1
[1]
  MIC: 0.11 µM (≈ 0.0453 µg/mL)
[2]
  MIC: 26 µM (≈ 10.7 µg/mL)

## O=C(Nc1ccc(OC(F)(F)F)cc1)O[C@@H]1COc2nc([N+](=O)[O-])cn2C1
[3]
  Ratio: 4
[1]
  MIC: 0.12 µM (≈ 0.0466 µg/mL)
[2]
  MIC: 2.7 µM (≈ 1.05 µg/mL)

## O=[N+]([O-])c1cn2c(n1)OC[C@@H](OCc1ccccc1OC(F)(F)F)C2
[1]
  MIC: 1.8 µM (≈ 0.647 µg/mL)
[2]
  MIC: 8.6 µM (≈ 3.09 µg/mL)

## O=[N+]([O-])c1cn2c(n1)OC[C@@H](OCc1cccc(OC(F)(F)F)c1)C2
[1]
  MIC: 0.36 µM (≈ 0.129 µg/mL)
[2]
  MIC: 2.1 µM (≈ 0.754 µg/mL)

## O=[N+]([O-])c1cn2c(n1)OC[C@@H](OCc1ccc(OC(F)(F)F)cc1)C2 [PRETOMANID]
[1]
  MIC: 0.5 µM (≈ 0.18 µg/mL)
[2]
  MIC: 2.6 µM (≈ 0.934 µg/mL)
